{
  "source": "ChEMBL document CHEMBL2169847",
  "about": "“New tricks for an old natural product: discovery of highly potent evodiamine derivatives as novel antitumor agents by systemic structure-activity relationship analysis and biological evaluations” (J Med Chem, 2012)",
  "key": {"[1]": {"assay": "Toxicity in mouse", "format": "organism-based", "details": "in vivo"}, "[2]": {"test_system": "MDA-MB-435", "assay": "Cytotoxicity against human MDA-MB-435 cells incubated for 72 hrs by MTT assay", "format": "functional", "details": "MDA-MB-435, 72 h", "summary_of_the_method": "(§1)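 MTT assay. Cells seeded at 5 × 10³/well and grown 24 h at 37 °C, 5% CO₂. Compounds added at several concentrations in triplicate wells, with 0.1% DMSO control, for 72 h. MTT then added for 4 h, formazan dissolved in DMSO, and absorbance read at 570 nm. GI₅₀ by Logit method; three experiments.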"}, "[3]": {"test_system": "A549", "assay": "Cytotoxicity against human A549 cells incubated for 72 hrs by MTT assay", "format": "functional", "details": "A549, 72 h", "summary_of_the_method": "as §1"}, "[4]": {"test_system": "HCT-116", "assay": "Cytotoxicity against human HCT116 cells incubated for 72 hrs by MTT assay", "format": "functional", "details": "HCT-116, 72 h", "summary_of_the_method": "as §1"}, "[5]": {"target": "T1, DNA topoisomerase 1 (Homo sapiens) (UniProt P11387)", "T1 sequence (whole entry)": "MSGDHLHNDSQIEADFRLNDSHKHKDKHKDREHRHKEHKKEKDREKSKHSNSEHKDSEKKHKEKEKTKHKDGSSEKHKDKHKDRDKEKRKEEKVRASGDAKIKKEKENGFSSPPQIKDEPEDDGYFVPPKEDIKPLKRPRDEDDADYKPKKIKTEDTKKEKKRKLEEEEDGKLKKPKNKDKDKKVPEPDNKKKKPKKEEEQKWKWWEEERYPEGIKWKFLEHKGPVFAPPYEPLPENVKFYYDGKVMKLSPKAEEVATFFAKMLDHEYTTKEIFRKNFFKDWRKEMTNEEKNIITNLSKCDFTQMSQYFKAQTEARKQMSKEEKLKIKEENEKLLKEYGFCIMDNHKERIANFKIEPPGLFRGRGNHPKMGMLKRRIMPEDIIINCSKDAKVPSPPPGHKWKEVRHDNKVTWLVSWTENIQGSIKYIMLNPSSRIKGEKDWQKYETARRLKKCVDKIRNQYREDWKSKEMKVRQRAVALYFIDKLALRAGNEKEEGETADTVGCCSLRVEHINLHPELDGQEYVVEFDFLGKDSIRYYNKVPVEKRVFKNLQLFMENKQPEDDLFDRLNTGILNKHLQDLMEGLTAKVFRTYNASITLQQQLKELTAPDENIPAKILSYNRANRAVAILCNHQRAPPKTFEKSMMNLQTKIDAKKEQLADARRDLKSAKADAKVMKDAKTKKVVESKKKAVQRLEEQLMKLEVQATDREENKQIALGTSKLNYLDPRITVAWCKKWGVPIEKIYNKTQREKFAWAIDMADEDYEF", "assay": "Inhibition of Top1 assessed as suppression of supercoiled pBR322 DNA relaxation measuring appearance of short DNA fragments at 100 uM incubated for 15 mins by electrophoresis method"}, "[6]": {"target": "T1, DNA topoisomerase 1 (Homo sapiens)", "assay": "Inhibition of Top1 assessed as suppression of supercoiled pBR322 DNA relaxation measuring appearance of short DNA fragments at 500 uM incubated for 15 mins by electrophoresis method"}, "[7]": {"test_system": "Nucleic Acid", "assay": "Induction of DNA intercalation in Escherichia coli pBR322 DNA assessed as induction of supercoiled DNA at 1 ug/ml incubated for 15 mins by electrophoresis based Top1 unwinding assay", "format": "nucleic-acid assay", "summary_of_the_method": "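pBR322 plasmid (0.25 μg) preincubated with 100 μM compound or 1 μg/mL ethidium bromide, 37 °C, 15 min, in Top1 buffer (35 mM Tris-HCl pH 8.0, 72 mM KCl, 5 mM MgCl2, 5 mM DTT, 5 mM spermidine, 0.1% BSA). 5 U Top1 then added for 60 min at 37 °C. Stopped with SDS and proteinase K (50 °C, 20 min), phenol/chloroform extracted, agarose gel.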"}, "[8]": {"test_system": "PC-3", "assay": "Cytotoxicity against human PC3 cells incubated for 72 hrs by MTT assay", "format": "functional", "details": "PC-3, 72 h", "summary_of_the_method": "as §1"}, "[9]": {"test_system": "SAOS-2", "assay": "Cytotoxicity against human Saos2 cells incubated for 72 hrs by MTT assay", "format": "functional", "details": "SAOS-2, 72 h", "summary_of_the_method": "as §1"}, "[10]": {"test_system": "U2OS", "assay": "Cytotoxicity against human U2OS cells incubated for 72 hrs by MTT assay", "format": "functional", "summary_of_the_method": "as §1"}, "[11]": {"test_system": "A549", "assay": "Antitumor activity against human A549 cells xenografted in BALB/C nude mouse assessed as tumor growth inhibition at 1 mg/kg, ip for 13 days measured on 30 to 33 days post implantation", "format": "functional, organism-based", "parameters": "dose 1 mg/kg", "summary_of_the_method": "(§2)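 Cells implanted subcutaneously in right axilla of nude mice; dosing began at tumor volume about 100−300 mm³ (day 17). Randomized, six mice per treatment group and eight controls; ip injection. Tumor volume by caliper, TV = 1/2 × a × b², with body weight every 4 days. Mice sacrificed day 30−33 and tumors removed. Mean SEM, Student's t test versus control.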"}, "[12]": {"test_system": "HepG2", "assay": "Cytotoxicity against human HepG2 cells incubated for 72 hrs by MTT assay", "format": "functional", "details": "HepG2, 72 h", "summary_of_the_method": "as §1"}, "[13]": {"test_system": "HL-60", "assay": "Cytotoxicity against human HL60 cells incubated for 72 hrs by MTT assay", "format": "functional", "details": "HL-60, 72 h", "summary_of_the_method": "as §1"}, "[14]": {"test_system": "PANC-1", "assay": "Cytotoxicity against human PANC1 cells incubated for 72 hrs by MTT assay", "format": "functional", "details": "PANC-1, 72 h", "summary_of_the_method": "as §1"}, "[15]": {"target": "DNA topoisomerase 2-alpha (Homo sapiens) (UniProt P11388)", "sequence (P11388 whole entry)": "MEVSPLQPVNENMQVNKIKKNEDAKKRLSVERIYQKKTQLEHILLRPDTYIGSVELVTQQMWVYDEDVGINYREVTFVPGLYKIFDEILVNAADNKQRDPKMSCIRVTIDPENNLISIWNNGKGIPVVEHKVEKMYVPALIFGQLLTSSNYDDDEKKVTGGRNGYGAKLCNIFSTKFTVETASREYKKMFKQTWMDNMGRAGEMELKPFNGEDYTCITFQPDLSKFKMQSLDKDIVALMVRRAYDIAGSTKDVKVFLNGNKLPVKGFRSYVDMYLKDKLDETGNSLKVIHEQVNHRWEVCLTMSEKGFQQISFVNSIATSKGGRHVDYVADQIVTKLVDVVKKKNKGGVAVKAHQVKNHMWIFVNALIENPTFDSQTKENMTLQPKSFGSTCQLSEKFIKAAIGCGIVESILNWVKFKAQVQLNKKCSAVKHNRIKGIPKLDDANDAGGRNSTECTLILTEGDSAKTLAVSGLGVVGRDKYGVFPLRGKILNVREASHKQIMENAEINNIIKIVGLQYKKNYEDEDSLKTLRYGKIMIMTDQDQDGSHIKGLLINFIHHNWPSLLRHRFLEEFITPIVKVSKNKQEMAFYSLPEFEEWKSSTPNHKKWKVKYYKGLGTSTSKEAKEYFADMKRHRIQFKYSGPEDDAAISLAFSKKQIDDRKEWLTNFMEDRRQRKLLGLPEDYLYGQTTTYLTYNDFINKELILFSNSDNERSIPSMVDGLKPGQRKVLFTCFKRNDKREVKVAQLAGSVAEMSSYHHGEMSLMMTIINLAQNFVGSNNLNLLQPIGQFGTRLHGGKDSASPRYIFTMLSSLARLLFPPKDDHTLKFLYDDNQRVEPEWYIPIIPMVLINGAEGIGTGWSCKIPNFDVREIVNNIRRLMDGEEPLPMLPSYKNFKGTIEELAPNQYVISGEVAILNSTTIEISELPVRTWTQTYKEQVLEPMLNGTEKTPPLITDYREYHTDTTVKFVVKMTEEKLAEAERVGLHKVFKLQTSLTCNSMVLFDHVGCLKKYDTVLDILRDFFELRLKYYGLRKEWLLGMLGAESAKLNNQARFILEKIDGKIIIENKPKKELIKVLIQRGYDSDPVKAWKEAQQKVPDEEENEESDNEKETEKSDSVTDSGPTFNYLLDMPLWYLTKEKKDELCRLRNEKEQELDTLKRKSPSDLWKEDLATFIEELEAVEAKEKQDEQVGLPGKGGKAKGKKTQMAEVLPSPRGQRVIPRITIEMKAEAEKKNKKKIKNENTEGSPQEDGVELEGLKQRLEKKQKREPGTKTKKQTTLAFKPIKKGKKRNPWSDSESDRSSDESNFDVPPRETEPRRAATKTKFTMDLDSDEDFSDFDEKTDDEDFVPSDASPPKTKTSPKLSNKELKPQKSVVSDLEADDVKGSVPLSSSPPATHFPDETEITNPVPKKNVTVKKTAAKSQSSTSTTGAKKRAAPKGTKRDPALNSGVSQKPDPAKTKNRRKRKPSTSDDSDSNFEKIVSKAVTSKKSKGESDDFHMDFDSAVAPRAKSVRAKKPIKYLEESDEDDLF", "assay": "Inhibition of human Top2alpha assessed as suppression of supercoiled pBR322 DNA relaxation at 50 uM incubated for 30 mins in presence of excess ATP level by electrophoresis method"}, "[16]": {"test_system": "Mus musculus", "assay": "Toxicity in BALB/C nude mouse xenografted with human A549 cells assessed as reduction in body weight at 1 mg/kg, ip for 13 days measured on 30 to 33 days post implantation", "format": "organism-based", "parameters": "dose 1 mg/kg, route intraperitoneal", "details": "in vivo", "summary_of_the_method": "as §2"}, "[17]": {"target": "DNA topoisomerase 2-alpha (Homo sapiens) (UniProt P11388)", "assay": "Inhibition of human Top2alpha assessed as suppression of supercoiled pBR322 DNA relaxation at 50 uM incubated for 30 mins by electrophoresis method"}},
  "note": "Active and inactive are the calls of the source. No cut-off for these calls is given here.",
  "data": [
    {"smiles": "CN1c2ccccc2C(=O)N2CCc3c([nH]c4ccccc34)[C@H]21", "note": "[EVODIAMINE]", "values": [
      {"measurement": "LD50", "setting": "[1]", "result": 77.8, "unit": "mg/kg"}
    ]},
    {"smiles": "CN1c2ccccc2C(=O)N2CCc3c([nH]c4ccccc34)[C@@H]21", "note": "[EVODIAMINE]", "values": [
      {"measurement": "GI50", "setting": "[2]", "result": 20.2, "unit": "µM"},
      {"measurement": "GI50", "setting": "[3]", "result": 100, "unit": "µM"},
      {"measurement": "GI50", "setting": "[4]", "result": 100, "unit": "µM"},
      {"measurement": "inhibition", "setting": "[5]", "result": "inactive"},
      {"measurement": "inhibition", "setting": "[6]", "result": "Active"}
    ]},
    {"smiles": "CC[n+]1c(-c2ccccc2)c2cc(N)ccc2c2ccc(N)cc21", "values": [
      {"measurement": "Activity", "setting": "[7]", "result": "Active"}
    ]},
    {"smiles": "CN1c2ccc(F)cc2C(=O)N2CCc3c([nH]c4ccccc34)C21", "note": "(stereo unspecified)", "values": [
      {"measurement": "GI50", "setting": "[8]", "result": 34.2, "unit": "µM"},
      {"measurement": "GI50", "setting": "[9]", "result": 205, "unit": "µM"},
      {"measurement": "GI50", "setting": "[10]", "result": 129, "unit": "µM"},
      {"measurement": "GI50", "setting": "[2]", "result": "< 0.003", "unit": "µM"},
      {"measurement": "TGI", "setting": "[11]", "result": "Active"},
      {"measurement": "GI50", "setting": "[12]", "result": 188, "unit": "µM"},
      {"measurement": "GI50", "setting": "[13]", "result": "< 0.003", "unit": "µM"},
      {"measurement": "GI50", "setting": "[3]", "result": "< 0.003", "unit": "µM"},
      {"measurement": "GI50", "setting": "[14]", "result": 1.7, "unit": "µM"},
      {"measurement": "GI50", "setting": "[4]", "result": "< 0.003", "unit": "µM"},
      {"measurement": "inhibition", "setting": "[5]", "result": "Active"},
      {"measurement": "inhibition", "setting": "[15]", "result": "inactive"},
      {"measurement": "Activity", "setting": "[16]", "result": "Non-toxic"},
      {"measurement": "inhibition", "setting": "[17]", "result": "Active"}
    ]}
  ]
}
